The source made the active and inactive calls. The calls are words filed in the database; no cut-off is given here.
Key:
[1] = test system: HEK-293T; assay: Effect on sulfonate ester-Rh labeled soluble proteome in HEK293T cells at 100 uM incubated for 1 hr before proteome labeling measured after 1 hr relative to control; assay type: cell-based; conditions: Homo sapiens
Procedure, shortened: (§1)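 HEK 293T cells (DMEM, 10% FBS, 37 °C, 5% CO2) given compound in medium for 1 h at 37 °C, washed, scraped, sonicated in PBS pH 7.5. Soluble fraction diluted to 1 mg/mL protein in PBS, labeled with CA-rhodamine or SE-rhodamine (5 μM, 1 h, 25 °C), run on reducing SDS-PAGE (10%), and band intensities read by in-gel fluorescence against DMSO-treated samples.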

[2] = test system: HEK-293T; assay: Effect on chloroacetamide-Rh labeled soluble proteome in HEK293T cells at 100 uM incubated for 1 hr before protein labeling measured after 1 hr relative to control; assay type: cell-based; conditions: Homo sapiens; procedure, shortened: as §1
[3] = target: Calcium-independent phospholipase A2-gamma (Homo sapiens) (UniProt Q9NP80); assay: Inhibition of PNPLA8 binding to FP-biotin in [12C][14N]-lysine, arginine and [13C6][15N2]-lysine, arginine labeled HEK293T cells at 20 uM after 1 hr by isotopic activity-based protein profiling-MudPIT assay; assay type: cell-based; conditions: HEK-293T
Procedure, shortened: (§2)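 SILAC HEK 293T: light cells (12C14N-Lys/Arg) treated with compound, heavy cells (13C6 15N2-Lys/Arg) with DMSO, 1 h at 37 °C. Proteomes were mixed 1:1 (0.5 mg each) and labeled with FP-biotin (5 μM, 1 h, 25 °C), then streptavidin-enriched, digested on bead with trypsin, and run by MudPIT. Light/heavy ratios were normalized to a DMSO/DMSO control. Only SHs with ≥2 quantifiable peptides were kept; mean ± SEM across peptides.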

[4] = target: Monoacylglycerol lipase ABHD6 (Homo sapiens) (UniProt Q9BV23); assay: Inhibition of ABHD6 binding to FP-biotin in [12C][14N]-lysine, arginine and [13C6][15N2]-lysine, arginine labeled HEK293T cells at 20 uM after 1 hr by isotopic activity-based protein profiling-MudPIT assay; assay type: cell-based; conditions: HEK-293T; procedure, shortened: as §2
[5] = target: Dipeptidyl peptidase 9 (Homo sapiens) (UniProt Q86TI2); assay: Inhibition of DPP9 binding to FP-biotin in[12C][14N]-lysine, arginine and [13C6][15N2]-lysine, arginine labeled HEK293T cells at 20 uM after 1 hr by isotopic activity-based protein profiling-MudPIT assay; assay type: cell-based; conditions: HEK-293T; procedure, shortened: as §2
[6] = target: S-formylglutathione hydrolase (Homo sapiens) (UniProt P10768); assay: Inhibition of ESD binding to FP-biotin in [12C][14N]-lysine, arginine and [13C6][15N2]-lysine, arginine labeled HEK293T cells at 20 uM after 1 hr by isotopic activity-based protein profiling-MudPIT assay; assay type: cell-based; conditions: HEK-293T; procedure, shortened: as §2
[7] = target: Retinoid-inducible serine carboxypeptidase (Homo sapiens) (UniProt Q9HB40); assay: Inhibition of SCPEP1 binding to FP-biotin in [12C][14N]-lysine, arginine and [13C6][15N2]-lysine, arginine labeled HEK293T cells at 20 uM after 1 hr by isotopic activity-based protein profiling-MudPIT assay; assay type: cell-based; conditions: HEK-293T; procedure, shortened: as §2
[8] = target: Neutral cholesterol ester hydrolase 1 (Homo sapiens) (UniProt Q6PIU2); assay: Inhibition of AADACL1 binding to FP-biotin in [12C][14N]-lysine, arginine and [13C6][15N2]-lysine, arginine labeled HEK293T cells at 20 uM after 1 hr by isotopic activity-based protein profiling-MudPIT assay; assay type: cell-based; conditions: HEK-293T; procedure, shortened: as §2
[9] = target: Acylamino-acid-releasing enzyme (Homo sapiens) (UniProt P13798); assay: Inhibition of APEH binding to FP-biotin in [12C][14N]-lysine, arginine and [13C6][15N2]-lysine, arginine labeled HEK293T cells at 20 uM after 1 hr by isotopic activity-based protein profiling-MudPIT assay; assay type: cell-based; conditions: HEK-293T; procedure, shortened: as §2
[10] = target: Lysophospholipase-like protein 1 (Homo sapiens) (UniProt Q5VWZ2); assay: Inhibition of LYPLAL1 binding to FP-biotin in [12C][14N]-lysine, arginine and [13C6][15N2]-lysine, arginine labeled HEK293T cells at 20 uM after 1 hr by isotopic activity-based protein profiling-MudPIT assay; assay type: cell-based; conditions: HEK-293T; procedure, shortened: as §2
[11] = target: Fatty acid synthase (Homo sapiens) (UniProt P49327); assay: Inhibition of FASN binding to FP-biotin in [12C][14N]-lysine, arginine and [13C6][15N2]-lysine, arginine labeled HEK293T cells at 20 uM after 1 hr by isotopic activity-based protein profiling-MudPIT assay; assay type: cell-based; conditions: HEK-293T; procedure, shortened: as §2
[12] = target: Acyl-protein thioesterase 1 (Homo sapiens) (UniProt O75608); assay: Inhibition of LYPLA1 binding to FP-biotin in [12C][14N]-lysine, arginine and [13C6][15N2]-lysine, arginine labeled HEK293T cells at 20 uM after 1 hr by isotopic activity-based protein profiling-MudPIT assay; assay type: cell-based; conditions: HEK-293T; procedure, shortened: as §2
[13] = target: Lysosomal phospholipase A and acyltransferase (Homo sapiens) (UniProt Q8NCC3); assay: Inhibition of LYPLA3 binding to FP-biotin in [12C][14N]-lysine, arginine and [13C6][15N2]-lysine, arginine labeled HEK293T cells at 20 uM after 1 hr by isotopic activity-based protein profiling-MudPIT assay; assay type: cell-based; conditions: HEK-293T; procedure, shortened: as §2
[14] = target: Acyl-coenzyme A thioesterase 2, mitochondrial (Homo sapiens) (UniProt P49753); assay: Inhibition of ACOT2 binding to FP-biotin in [12C][14N]-lysine, arginine and [13C6][15N2]-lysine, arginine labeled HEK293T cells at 20 uM after 1 hr by isotopic activity-based protein profiling-MudPIT assay; assay type: cell-based; conditions: HEK-293T; procedure, shortened: as §2
[15] = target: Acyl-coenzyme A thioesterase 1 (Homo sapiens) (UniProt Q86TX2); assay: Inhibition of ACOT1 binding to FP-biotin in [12C][14N]-lysine, arginine and [13C6][15N2]-lysine, arginine labeled HEK293T cells at 20 uM after 1 hr by isotopic activity-based protein profiling-MudPIT assay; assay type: cell-based; conditions: HEK-293T; procedure, shortened: as §2
[16] = target: T1, Protein phosphatase methylesterase 1 (Homo sapiens) (UniProt Q9Y570); conditions: HEK-293T, 50 uM
T1 sequence (whole entry): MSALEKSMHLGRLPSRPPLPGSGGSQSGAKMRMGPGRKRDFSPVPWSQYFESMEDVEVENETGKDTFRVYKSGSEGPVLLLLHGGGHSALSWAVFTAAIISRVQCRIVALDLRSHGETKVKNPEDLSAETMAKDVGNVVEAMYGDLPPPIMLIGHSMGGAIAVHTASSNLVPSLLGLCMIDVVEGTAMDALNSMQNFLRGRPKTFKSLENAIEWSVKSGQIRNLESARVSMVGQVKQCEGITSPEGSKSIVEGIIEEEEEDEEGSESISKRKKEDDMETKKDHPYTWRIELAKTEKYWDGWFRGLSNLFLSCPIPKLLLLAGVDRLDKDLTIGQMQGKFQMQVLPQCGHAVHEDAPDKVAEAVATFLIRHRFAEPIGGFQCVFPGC

Lysosomal phospholipase A and acyltransferase (Homo sapiens), sequence (Q8NCC3 whole entry): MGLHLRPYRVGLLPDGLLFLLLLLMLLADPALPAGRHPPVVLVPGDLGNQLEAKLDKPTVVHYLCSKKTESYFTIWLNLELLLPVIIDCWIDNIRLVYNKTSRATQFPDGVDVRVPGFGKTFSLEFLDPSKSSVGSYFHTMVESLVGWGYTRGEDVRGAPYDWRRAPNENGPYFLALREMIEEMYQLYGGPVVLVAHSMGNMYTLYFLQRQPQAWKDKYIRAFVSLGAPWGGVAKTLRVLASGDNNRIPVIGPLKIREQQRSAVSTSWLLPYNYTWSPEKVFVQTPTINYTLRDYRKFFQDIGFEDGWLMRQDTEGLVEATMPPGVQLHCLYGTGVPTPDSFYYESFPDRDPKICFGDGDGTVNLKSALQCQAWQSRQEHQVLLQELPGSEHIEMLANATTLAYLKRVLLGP
Acylamino-acid-releasing enzyme (Homo sapiens), sequence (P13798 whole entry): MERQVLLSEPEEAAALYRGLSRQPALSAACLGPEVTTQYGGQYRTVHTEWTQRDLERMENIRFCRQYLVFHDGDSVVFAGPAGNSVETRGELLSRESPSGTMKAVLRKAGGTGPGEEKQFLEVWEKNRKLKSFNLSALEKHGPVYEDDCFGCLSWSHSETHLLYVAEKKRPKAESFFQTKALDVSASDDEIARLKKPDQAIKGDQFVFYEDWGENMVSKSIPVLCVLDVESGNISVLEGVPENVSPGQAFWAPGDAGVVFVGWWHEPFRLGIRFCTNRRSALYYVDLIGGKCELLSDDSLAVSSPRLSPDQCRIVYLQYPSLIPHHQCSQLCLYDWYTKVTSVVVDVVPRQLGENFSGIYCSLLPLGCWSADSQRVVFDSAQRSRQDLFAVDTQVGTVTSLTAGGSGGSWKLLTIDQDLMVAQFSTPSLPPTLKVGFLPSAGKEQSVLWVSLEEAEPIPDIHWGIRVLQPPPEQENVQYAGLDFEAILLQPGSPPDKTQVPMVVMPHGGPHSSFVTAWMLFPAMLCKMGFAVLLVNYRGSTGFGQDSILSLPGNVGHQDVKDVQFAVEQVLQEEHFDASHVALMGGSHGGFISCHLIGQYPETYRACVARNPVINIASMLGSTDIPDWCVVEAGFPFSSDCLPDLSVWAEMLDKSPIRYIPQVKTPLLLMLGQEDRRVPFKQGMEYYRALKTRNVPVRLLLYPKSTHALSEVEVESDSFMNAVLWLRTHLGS
Monoacylglycerol lipase ABHD6 (Homo sapiens), sequence (Q9BV23 whole entry): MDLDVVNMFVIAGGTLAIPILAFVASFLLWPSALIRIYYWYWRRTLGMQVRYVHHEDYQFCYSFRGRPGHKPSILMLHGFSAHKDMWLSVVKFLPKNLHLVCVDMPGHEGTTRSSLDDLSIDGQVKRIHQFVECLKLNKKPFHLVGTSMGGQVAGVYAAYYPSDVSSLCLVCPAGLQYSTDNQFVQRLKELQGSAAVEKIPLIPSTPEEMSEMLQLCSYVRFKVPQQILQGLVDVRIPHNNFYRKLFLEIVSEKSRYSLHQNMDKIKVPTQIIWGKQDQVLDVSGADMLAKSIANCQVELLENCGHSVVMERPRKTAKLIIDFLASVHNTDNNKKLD
Lysophospholipase-like protein 1 (Homo sapiens), sequence (Q5VWZ2 whole entry): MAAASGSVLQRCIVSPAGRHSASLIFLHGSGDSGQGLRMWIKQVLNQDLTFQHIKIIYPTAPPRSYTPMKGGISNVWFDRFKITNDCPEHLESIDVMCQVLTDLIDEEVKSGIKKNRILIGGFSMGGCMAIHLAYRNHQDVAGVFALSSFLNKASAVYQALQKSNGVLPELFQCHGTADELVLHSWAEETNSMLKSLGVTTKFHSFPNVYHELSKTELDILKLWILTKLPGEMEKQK
Acyl-protein thioesterase 1 (Homo sapiens), sequence (O75608 whole entry): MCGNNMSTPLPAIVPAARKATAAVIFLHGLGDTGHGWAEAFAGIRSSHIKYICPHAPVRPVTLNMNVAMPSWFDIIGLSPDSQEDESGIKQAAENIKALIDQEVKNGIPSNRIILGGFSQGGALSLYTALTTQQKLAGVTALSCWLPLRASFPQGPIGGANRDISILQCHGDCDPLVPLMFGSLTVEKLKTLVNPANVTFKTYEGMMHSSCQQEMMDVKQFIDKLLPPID
Acyl-coenzyme A thioesterase 2, mitochondrial (Homo sapiens), sequence (P49753 whole entry): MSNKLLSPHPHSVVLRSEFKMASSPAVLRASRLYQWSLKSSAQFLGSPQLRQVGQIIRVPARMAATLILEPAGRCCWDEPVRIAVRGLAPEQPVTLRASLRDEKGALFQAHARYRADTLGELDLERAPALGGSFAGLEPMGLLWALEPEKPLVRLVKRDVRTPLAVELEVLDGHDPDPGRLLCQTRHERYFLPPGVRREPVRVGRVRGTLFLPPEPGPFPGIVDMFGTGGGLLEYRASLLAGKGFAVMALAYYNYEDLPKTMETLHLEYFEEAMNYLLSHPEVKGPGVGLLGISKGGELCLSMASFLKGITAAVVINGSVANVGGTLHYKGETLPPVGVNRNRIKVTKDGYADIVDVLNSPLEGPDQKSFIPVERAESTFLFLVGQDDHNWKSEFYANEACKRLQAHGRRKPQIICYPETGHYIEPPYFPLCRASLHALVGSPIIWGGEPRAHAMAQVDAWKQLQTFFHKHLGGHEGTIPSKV
Calcium-independent phospholipase A2-gamma (Homo sapiens), sequence (Q9NP80 whole entry): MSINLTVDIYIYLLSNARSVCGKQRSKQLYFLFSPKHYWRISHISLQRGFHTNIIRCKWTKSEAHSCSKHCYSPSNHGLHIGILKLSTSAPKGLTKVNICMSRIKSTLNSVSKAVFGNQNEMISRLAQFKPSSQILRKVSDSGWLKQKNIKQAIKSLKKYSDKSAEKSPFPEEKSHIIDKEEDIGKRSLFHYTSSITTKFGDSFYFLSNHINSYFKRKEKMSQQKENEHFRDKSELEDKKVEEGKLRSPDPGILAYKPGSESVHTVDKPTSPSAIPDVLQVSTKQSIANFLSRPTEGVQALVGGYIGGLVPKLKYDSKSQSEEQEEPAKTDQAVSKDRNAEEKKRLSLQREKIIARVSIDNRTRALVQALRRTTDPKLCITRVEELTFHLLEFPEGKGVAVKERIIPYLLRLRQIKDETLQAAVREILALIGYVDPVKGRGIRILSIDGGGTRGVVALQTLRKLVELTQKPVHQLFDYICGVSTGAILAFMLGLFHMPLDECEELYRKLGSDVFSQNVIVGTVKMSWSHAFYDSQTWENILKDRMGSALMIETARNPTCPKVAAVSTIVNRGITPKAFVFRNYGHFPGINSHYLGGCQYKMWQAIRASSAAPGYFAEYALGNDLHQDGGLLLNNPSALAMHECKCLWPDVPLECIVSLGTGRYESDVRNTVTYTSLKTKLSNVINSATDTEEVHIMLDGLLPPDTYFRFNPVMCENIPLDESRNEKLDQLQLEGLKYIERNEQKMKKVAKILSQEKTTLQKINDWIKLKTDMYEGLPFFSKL
Acyl-coenzyme A thioesterase 1 (Homo sapiens), sequence (Q86TX2 whole entry): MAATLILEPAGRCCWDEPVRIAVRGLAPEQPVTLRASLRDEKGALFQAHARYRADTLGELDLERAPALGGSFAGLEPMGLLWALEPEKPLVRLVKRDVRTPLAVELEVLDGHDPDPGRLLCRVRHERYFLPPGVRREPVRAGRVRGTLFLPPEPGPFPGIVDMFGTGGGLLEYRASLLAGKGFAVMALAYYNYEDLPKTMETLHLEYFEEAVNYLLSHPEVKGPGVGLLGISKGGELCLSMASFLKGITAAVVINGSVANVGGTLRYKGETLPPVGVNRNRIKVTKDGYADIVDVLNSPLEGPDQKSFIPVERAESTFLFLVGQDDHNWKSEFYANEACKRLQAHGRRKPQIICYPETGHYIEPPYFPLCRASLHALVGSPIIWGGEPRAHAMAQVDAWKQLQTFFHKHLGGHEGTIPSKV
S-formylglutathione hydrolase (Homo sapiens), sequence (P10768 whole entry): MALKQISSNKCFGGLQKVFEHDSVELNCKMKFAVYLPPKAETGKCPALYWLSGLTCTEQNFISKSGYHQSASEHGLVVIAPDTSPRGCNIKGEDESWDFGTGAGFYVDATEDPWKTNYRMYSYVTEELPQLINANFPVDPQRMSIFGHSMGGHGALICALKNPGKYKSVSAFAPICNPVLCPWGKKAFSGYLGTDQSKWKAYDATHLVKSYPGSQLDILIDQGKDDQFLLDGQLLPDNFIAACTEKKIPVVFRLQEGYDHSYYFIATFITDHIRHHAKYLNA
Dipeptidyl peptidase 9 (Homo sapiens), sequence (Q86TI2 2-863 limits assumed): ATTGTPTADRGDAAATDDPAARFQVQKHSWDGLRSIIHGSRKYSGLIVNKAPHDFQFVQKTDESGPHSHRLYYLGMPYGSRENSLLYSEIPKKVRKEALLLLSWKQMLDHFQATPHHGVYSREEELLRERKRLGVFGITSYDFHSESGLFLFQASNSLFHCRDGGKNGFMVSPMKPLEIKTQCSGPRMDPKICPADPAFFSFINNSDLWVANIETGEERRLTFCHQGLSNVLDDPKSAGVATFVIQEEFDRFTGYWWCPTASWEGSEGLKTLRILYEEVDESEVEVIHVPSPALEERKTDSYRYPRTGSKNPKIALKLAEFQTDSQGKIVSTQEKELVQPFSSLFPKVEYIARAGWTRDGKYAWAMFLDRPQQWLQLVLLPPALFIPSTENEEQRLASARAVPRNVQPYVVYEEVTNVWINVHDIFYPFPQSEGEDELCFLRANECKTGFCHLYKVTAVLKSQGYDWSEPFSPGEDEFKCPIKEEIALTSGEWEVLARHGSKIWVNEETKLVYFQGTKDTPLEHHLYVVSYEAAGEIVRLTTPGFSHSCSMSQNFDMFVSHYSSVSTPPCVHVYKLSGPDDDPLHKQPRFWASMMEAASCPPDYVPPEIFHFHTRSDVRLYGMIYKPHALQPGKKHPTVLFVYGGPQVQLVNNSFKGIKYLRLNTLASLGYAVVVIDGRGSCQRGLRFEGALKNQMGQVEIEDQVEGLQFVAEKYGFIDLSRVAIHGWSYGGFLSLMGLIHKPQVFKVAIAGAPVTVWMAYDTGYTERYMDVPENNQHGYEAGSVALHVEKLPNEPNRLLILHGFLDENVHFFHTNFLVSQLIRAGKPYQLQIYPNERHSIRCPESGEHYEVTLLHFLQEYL

inhibition [3]: inactive | inhibition [4]: inactive | inhibition [5]: inactive | inhibition [6]: inactive | inhibition [7]: inactive | inhibition [8]: inactive | inhibition [9]: inactive | inhibition [10]: inactive | inhibition [11]: inactive | inhibition [12]: inactive | inhibition [13]: inactive | inhibition [14]: inactive | inhibition [15]: inactive | inhibition [16]: Active
Compound: N#C/C(=C\c1cccn1S(=O)(=O)c1cccc([N+](=O)[O-])c1)S(=O)(=O)c1ccc(F)cc1
Activity [1]: inactive | Activity [2]: inactive

From ChEMBL document CHEMBL2203175, “Discovery and optimization of sulfonyl acrylonitriles as selective, covalent inhibitors of protein phosphatase methylesterase-1” (J Med Chem, 2011)
